Measurements from ChEMBL document CHEMBL5352499, “Differentiating Inhibition Selectivity and Binding Affinity of Isocitrate Dehydrogenase 1 Variant Inhibitors” (J Med Chem, 2023).
Blank lines part the entries; values can stand above or below the compound they belong to. Active and inactive are the calls of the source. The calls are words filed in the database; no cut-off is given here.

Columns and labels:
[1] = test system: Isocitrate dehydrogenase [NADP] cytoplasmic (Homo sapiens), O75874 [R132H]; conditions: dose 3-100 µM
Chain of Isocitrate dehydrogenase [NADP] cytoplasmic (Homo sapiens), O75874 [R132H] (O75874 whole entry R132H): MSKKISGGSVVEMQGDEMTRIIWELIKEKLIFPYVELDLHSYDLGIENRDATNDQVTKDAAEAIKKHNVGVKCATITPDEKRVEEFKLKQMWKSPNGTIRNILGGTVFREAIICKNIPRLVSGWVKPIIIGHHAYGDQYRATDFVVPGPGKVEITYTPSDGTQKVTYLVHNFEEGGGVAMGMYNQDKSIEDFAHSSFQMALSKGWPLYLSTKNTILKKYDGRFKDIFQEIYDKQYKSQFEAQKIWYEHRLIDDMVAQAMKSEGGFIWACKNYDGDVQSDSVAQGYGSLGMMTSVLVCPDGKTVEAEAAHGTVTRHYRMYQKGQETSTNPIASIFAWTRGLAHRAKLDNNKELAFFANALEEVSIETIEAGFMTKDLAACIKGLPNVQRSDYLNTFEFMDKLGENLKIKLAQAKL

[2] = Selectivity index, ratio of IC50 for recombinant wildtype IDH1 expressed in Escherichia coli BL21(DE3) pLysS cells to IC50 for recombinant IDH1 R132H mutant (unknown origin) expressed in Escherichia coli BL21(DE3) pLysS cells
[3] = target: T1, Isocitrate dehydrogenase [NADP] cytoplasmic (Homo sapiens, UniProt O75874, R132H); assay: Inhibition of recombinant IDH1 R132H mutant (unknown origin) expressed in Escherichia coli BL21(DE3) pLysS cells using 2OG as substrate assessed as 2OG conversion to 2HG incubated for 60 mins in presence of NADPH by spectrophotometric analysis
T1 sequence (O75874 2-414 R132H limits assumed): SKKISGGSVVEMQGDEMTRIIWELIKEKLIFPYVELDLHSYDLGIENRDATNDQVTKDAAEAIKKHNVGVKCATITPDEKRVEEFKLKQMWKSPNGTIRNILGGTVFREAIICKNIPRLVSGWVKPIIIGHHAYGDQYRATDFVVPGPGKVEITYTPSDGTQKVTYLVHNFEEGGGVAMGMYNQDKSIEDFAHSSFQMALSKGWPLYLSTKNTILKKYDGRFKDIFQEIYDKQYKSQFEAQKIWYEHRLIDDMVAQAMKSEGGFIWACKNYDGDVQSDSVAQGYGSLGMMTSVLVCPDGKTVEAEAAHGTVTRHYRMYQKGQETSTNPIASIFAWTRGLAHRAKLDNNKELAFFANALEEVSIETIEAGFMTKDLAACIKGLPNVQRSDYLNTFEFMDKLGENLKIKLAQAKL

[4] = target: T2, Isocitrate dehydrogenase [NADP] cytoplasmic (Homo sapiens, UniProt O75874); conditions: dose 3-100 µM
T2 sequence (O75874 whole entry): as the sequence (O75874 whole entry R132H) above, with H132R counted along it

[5] = target: T1, Isocitrate dehydrogenase [NADP] cytoplasmic; assay: Binding affinity to human recombinant IDH1 R132H mutant expressed in Escherichia coli BL21(DE3) pLysS cells assessed as dissociation constant by non-denaturing mass spectroscopic analysis
[6] = test system: Isocitrate dehydrogenase [NADP] cytoplasmic (Homo sapiens), O75874 [R132H]; conditions: dose 42.0 µM
[7] = target: T2, Isocitrate dehydrogenase [NADP] cytoplasmic; assay: Binding affinity to recombinant wildtype IDH1 (unknown origin) expressed in Escherichia coli BL21(DE3) pLysS cells incubated in presence of MgCl2 by NMR analysis
[8] = test system: Isocitrate dehydrogenase [NADP] cytoplasmic (Homo sapiens), O75874 [R132H]; assay: Binding affinity to recombinant IDH1 R132H mutant (unknown origin) expressed in Escherichia coli BL21(DE3) pLysS cells incubated in presence of MgCl2 by NMR analysis
[9] = target: T2, Isocitrate dehydrogenase [NADP] cytoplasmic; assay: Binding affinity to recombinant IDH1 (unknown origin) expressed in Escherichia coli BL21(DE3) pLysS cells incubated in presence of MgCl2 by ITC assay
In short: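 Homodimeric wt IDH1 in 50 mM tris–HCl, pH 7.5; cell 40 μM protein (4% v/v DMSO), titrant 200 or 400 μM compound (2% or 4% DMSO). 25 °C, stirring 750 rpm, 19 injections (0.4 μL then 18 × 2.0 μL, 150 s apart); thermodynamic parameters fitted from the heats.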

[10] = target: T2, Isocitrate dehydrogenase [NADP] cytoplasmic; assay: Binding affinity to human recombinant IDH1 expressed in Escherichia coli BL21(DE3) pLysS cells assessed as dissociation constant by non-denaturing mass spectroscopic analysis
[11] = test system: Isocitrate dehydrogenase [NADP] cytoplasmic (Homo sapiens), O75874 [R132H]; assay: Binding affinity to recombinant IDH1 R132H mutant (unknown origin) expressed in Escherichia coli BL21(DE3) pLysS cells incubated in presence of MgCl2 by ITC assay
In short: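 IDH1 R132H homodimer in 50 mM tris–HCl, pH 7.5; 40 μM protein in cell (4% v/v DMSO) titrated at 25 °C with 200 or 400 μM compound (2% or 4% DMSO), 19 injections (0.4 μL, then 2.0 μL × 18, 150 s spacing), 750 rpm; thermodynamic parameters from fitted isotherm.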

ΔTm [1]: 6.6 °C
IC50 [3]: 0.073 µM
ΔTm [4]: 8.1 °C
SMILES: Cc1ccccc1C(C(=O)NC1CCCCC1)N(C(=O)Cn1cnc2ccccc21)c1cccc(F)c1 (stereo not drawn)
Ratio IC50 [2]: > 556

Kd [5]: 98 µM
SMILES: Cc1ccccc1C(C(=O)NC1CCCCC1)N(C(=O)Cn1ccnc1C)c1cccc(F)c1 (stereo not drawn)

ΔTm [1]: 11.7 °C
ΔTm [6]: 11.2 °C
SMILES: CC(=O)N1CCN(Cc2ccc([C@H](C)Nc3nccc(N4C(=O)OC[C@@H]4C(C)C)n3)cc2)CC1

Activity [7]: Active
Activity [8]: Active
Activity [9]: Active
Kd [5]: 23 µM
Kd [10]: 24 µM
Activity [11]: Active
SMILES: COc1c(C)cc(NC(=O)c2nn(Cc3ccc(F)cc3)c3c2CN(C(=O)c2ccc[nH]2)C[C@]3(C)C(N)=O)cc1C
